Test results taken from ChEMBL document CHEMBL3352347, “ΔF508-CFTR correctors: synthesis and evaluation of thiazole-tethered imidazolones, oxazoles, oxadiazoles, and thiadiazoles” (Bioorg Med Chem Lett, 2014).

molecular target: Cystic fibrosis transmembrane conductance regulator (Homo sapiens, UniProt P13569); test: (§1) Activity of human CFTR F508 deletion mutant expressed in FRT cells assessed as potentiation of genistein-induced iodine ion influx after 24 hrs by YFP-H148Q/I152L fluorescent quenching assay; assay type: cell-based; settings: frt
Sequence (P13569 as listed by the source): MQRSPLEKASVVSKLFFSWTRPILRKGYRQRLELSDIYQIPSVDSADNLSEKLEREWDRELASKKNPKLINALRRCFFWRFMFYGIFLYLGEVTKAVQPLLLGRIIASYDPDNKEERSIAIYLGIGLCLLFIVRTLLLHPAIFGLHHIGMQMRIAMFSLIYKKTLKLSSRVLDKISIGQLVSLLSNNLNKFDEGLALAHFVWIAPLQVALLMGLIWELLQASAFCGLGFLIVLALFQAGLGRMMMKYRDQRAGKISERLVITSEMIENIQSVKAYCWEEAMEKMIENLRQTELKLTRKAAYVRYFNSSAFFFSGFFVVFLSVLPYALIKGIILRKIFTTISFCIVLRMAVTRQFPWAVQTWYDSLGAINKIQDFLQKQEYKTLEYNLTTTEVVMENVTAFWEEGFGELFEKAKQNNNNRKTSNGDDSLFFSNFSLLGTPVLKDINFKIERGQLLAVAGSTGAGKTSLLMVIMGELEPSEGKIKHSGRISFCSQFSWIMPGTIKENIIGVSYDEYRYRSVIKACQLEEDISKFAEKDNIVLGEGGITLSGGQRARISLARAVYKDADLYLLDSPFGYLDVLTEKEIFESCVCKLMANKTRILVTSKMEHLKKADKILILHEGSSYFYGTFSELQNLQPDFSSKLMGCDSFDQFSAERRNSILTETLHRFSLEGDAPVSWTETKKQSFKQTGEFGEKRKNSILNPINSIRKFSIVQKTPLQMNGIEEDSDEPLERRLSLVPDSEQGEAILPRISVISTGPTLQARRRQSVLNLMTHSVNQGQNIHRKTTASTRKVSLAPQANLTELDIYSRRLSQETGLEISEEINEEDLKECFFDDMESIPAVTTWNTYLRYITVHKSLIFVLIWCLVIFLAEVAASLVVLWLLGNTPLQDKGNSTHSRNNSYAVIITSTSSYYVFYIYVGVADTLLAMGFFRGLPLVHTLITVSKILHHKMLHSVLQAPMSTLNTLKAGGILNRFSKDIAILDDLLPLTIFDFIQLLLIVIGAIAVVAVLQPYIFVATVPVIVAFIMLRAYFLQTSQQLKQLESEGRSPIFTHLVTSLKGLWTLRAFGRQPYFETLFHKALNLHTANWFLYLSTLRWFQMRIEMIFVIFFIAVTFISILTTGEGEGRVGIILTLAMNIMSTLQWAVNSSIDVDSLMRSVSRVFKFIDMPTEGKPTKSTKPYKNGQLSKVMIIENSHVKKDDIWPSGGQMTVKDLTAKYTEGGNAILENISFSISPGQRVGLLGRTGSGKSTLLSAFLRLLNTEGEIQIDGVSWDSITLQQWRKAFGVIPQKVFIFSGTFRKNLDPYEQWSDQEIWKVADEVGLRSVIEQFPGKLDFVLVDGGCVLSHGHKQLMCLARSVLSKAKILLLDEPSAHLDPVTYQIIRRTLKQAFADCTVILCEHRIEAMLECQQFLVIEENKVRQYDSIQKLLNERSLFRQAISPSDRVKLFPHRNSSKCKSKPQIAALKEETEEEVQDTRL
Outline: (§2)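 FRT cells co-expressing human ΔF508-CFTR and the iodide-sensitive YFP-H148Q/I152L sensor were incubated 24 h with each compound. Iodide influx, used as a chloride surrogate, was then read from the kinetics of YFP quenching after iodide addition, with cells stimulated by a cAMP agonist plus genistein. Corrector activity was derived from influx versus concentration data.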

Compound	EC50
COc1ccc(Cl)cc1-n1cc(-c2sc(NC(=O)C(C)(C)C)nc2C)[nH]c1=O	Not Active
COc1ccc(Cl)cc1Nc1nnc(-c2csc(NC(=O)C(C)(C)C)n2)s1	Not Active
COc1ccc(Cl)cc1Nc1nc(C)c(-c2csc(NC(=O)C(C)(C)C)n2)s1	Not Active

molecular target: Cystic fibrosis transmembrane conductance regulator (Homo sapiens, UniProt P13569, F508DEL); test: as §1; assay type: cell-based; settings: not given; outline: as §2
Sequence (P13569 as listed by the source): as above

Compound	EC50
COc1ccc(Cl)cc1Nc1ncc(-c2sc(NC(=O)C(C)(C)C)nc2C)o1	740 nM
COc1ccc(Cl)cc1Nc1nc(-c2sc(NC(=O)C(C)(C)C)nc2C)cs1	870 nM
COc1ccc(Cl)cc1Nc1nnc(-c2csc(NC(=O)C(C)(C)C)n2)o1	660 nM
COc1ccc(Cl)cc1Nc1nc(-c2nnc(NC(=O)C(C)(C)C)o2)cs1	590 nM
